Laboratory results as given in ChEMBL document CHEMBL1124657, “Retinobenzoic acids. 2. Structure-activity relationships of chalcone-4-carboxylic acids and flavone-4'-carboxylic acids” (1989).
Calls of active or inactive are those of the source. No cut-off for these calls is given here.

Key:
HL-60 [1] = assay: Activity relative to retinoic acid in differentiating promyelocytic leukemic HL-60 cells; type: functional, Homo sapiens
HL-60 [2] = assay: Differentiation inducing activity towards human promyelocytic leukemia cell line HL-60 assayed by nitroblue tetrazolium reduction; type: functional; settings: read-out: ED50 (the source's name)
Procedure, shortened: (§1)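 HL-60 cells in RPMI1640 with 5% FCS at 37 °C, 5% CO₂; seeded about 8 × 10⁴ cells/mL and exposed 4 days to compounds from 0.2 mM ethanol stock (final ethanol below 0.5%; ethanol-only controls). Retinoic acid run concurrently. NBT reduction: 20 min at 37 °C with 0.2% NBT and TPA 200 ng/mL in PBS/medium. Formazan-positive cells counted among at least 200 cells. Wright-Giemsa morphology also scored. Five orders of concentration covered, at least three repeats. ED50 taken from NBT data.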

HL-60 [3] = assay: Differentiation inducing activity towards human promyelocytic leukemia cell line HL-60 by nitroblue tetrazolium reduction assay; IA is Inactive; type: functional, cell-based; procedure, shortened: as §1
HL-60 [4] = assay: Differentiation inducing activity towards human promyelocytic leukemia cell line HL-60 by nitroblue tetrazolium reduction assay;IA is Inactive; type: functional, cell-based; procedure, shortened: as §1
HL-60 [5] = assay: Differentiation inducing activity towards human promyelocytic leukemia cell line HL-60 by nitroblue tetrazolium reduction assay;IA is inactive; type: functional, cell-based; procedure, shortened: as §1

EC50 (HL-60 [2]) [nM]	SMILES	Relative activity (HL-60 [1])	ED50 (HL-60 [3])	ED50 (HL-60 [4])	ED50 (HL-60 [5])
28	CC(C)(C)c1ccc(C(=O)/C=C/c2ccc(C(=O)O)cc2)cc1	0.039	–	–	–
690	CC1(C)CCOc2c(C(=O)/C=C/c3ccc(C(=O)O)cc3)cccc21	0.0077	–	–	–
3.9	COc1cc2c(cc1C(=O)/C=C/c1ccc(C(=O)O)cc1)C(C)(C)CCC2(C)C	0.35	–	–	–
> 1000	CC1(C)CCSc2ccc(C(=O)/C=C/c3ccc(C(=O)O)cc3)cc21	< 0.0001	–	–	–
> 1000	CC1(C)CCC(C)(C)c2cc(C(=O)/C=C/c3ccc(C(N)=O)cc3)ccc21	< 0.0001	–	–	–
1.2	CC1(C)CCC(C)(C)c2cc3c(=O)c(O)c(-c4ccc(C(=O)O)cc4)oc3cc21	1.25	–	–	–
0.54	Cc1cc2c(cc1C(=O)/C=C/c1ccc(C(=O)O)cc1)C(C)(C)CCC2(C)C	2.1	–	–	–
0.82	CC(C)c1ccc(C(=O)/C=C/c2ccc(C(=O)O)cc2)cc1C(C)C	1.8	–	–	–
> 1000	COc1c(-c2ccc(C(=O)O)cc2)oc2cc3c(cc2c1=O)C(C)(C)CCC3(C)C	< 0.0001	–	–	–
0.046	CC1(C)CCC(C)(C)c2cc3c(=O)cc(-c4ccc(C(=O)O)cc4)oc3cc21	27.4	–	–	–
170	CCc1ccc(C(=O)/C=C/c2ccc(C(=O)O)cc2)cc1CC	0.0083	–	–	–
> 1000	CC1(C)CCC(C)(C)c2cc(C(=O)/C=C/c3cccc(C(=O)O)c3)ccc21	< 0.0001	–	–	–
45	CC(C)(C)c1ccc(C(C)(C)C)c(C(=O)/C=C/c2ccc(C(=O)O)cc2)c1	0.021	–	–	–
> 1000	CC1(C)CCOc2ccc(C(=O)/C=C/c3ccc(C(=O)O)cc3)cc21	< 0.0001	–	–	–
480	CC(C)(C)c1ccc2c(=O)cc(-c3ccc(C(=O)O)cc3)oc2c1	0.0058	–	–	–
30	COC(=O)c1ccc(/C=C/C(=O)c2ccc3c(c2)C(C)(C)CCC3(C)C)cc1	0.043	–	–	–
160	CC(C)(C)c1cccc(C(=O)/C=C/c2ccc(C(=O)O)cc2)c1	0.0081	–	–	–

Continued, compound first:

SMILES	EC50 (HL-60 [2]) [nM]	Relative activity (HL-60 [1])	ED50 (HL-60 [3])	ED50 (HL-60 [4])	ED50 (HL-60 [5])
CC(C)(C)c1ccc(/C(O)=C/C(=O)c2ccc(C(=O)O)cc2)c(O)c1	560	0.0023	–	–	–
CC1(C)CCOc2cc3c(=O)cc(-c4ccc(C(=O)O)cc4)oc3cc21	250	0.017	–	–	–
CC(C)(C)c1ccc2oc(-c3ccc(C(=O)O)cc3)cc(=O)c2c1	> 1000	< 0.0001	–	–	–
CC(C)(C)c1cc(C(=O)/C=C/c2ccc(C(=O)O)cc2)cc(C(C)(C)C)c1	0.21	6.4	–	–	–
COc1ccc(C(=O)/C=C/c2ccc(C(=O)O)cc2)cc1OC	–	–	inactive	–	–
CC1(C)CCC(C)(C)c2cc(C(=O)/C=C/c3ccc(C(=O)O)cc3)ccc21	0.64	2.8	–	–	–
CC1(C)CCC(C)(C)c2cc(C(=O)/C=C/c3ccc(C(=O)O)c(O)c3)ccc21	1.7	0.88	–	–	–
O=C(O)c1ccc(C(=O)/C=C(\O)c2ccccc2O)cc1	–	–	inactive	–	–
CC(C)(C)c1ccc(O)c(/C(O)=C/C(=O)c2ccc(C(=O)O)cc2)c1	> 1000	< 0.0001	–	–	–
CC1(C)CCC(C)(C)c2cc(/C(O)=C/C(=O)c3ccc(C(=O)O)cc3)c(O)cc21	0.063	7.6	–	–	–
CC1=C(/C=C/C(C)=C/C=C/C(C)=C/C(=O)O)C(C)(C)CCC1 [TRETINOIN]	2.4	1	–	–	–
Cc1ccc(/C=C/C(=O)c2ccc3c(c2)C(C)(C)CCC3(C)C)cc1	–	–	–	inactive	–
CC1(C)CCC(C)(C)c2cc(C(=O)/C=C/c3ccc(C(=O)O)cc3)c(O)cc21	0.15	1.4	–	–	–
COC(=O)c1ccc(-c2cc(=O)c3cc4c(cc3o2)C(C)(C)CCC4(C)C)cc1	0.48	8.5	–	–	–
CC1(C)CCC(C)(C)c2cc(C(=O)/C=C/c3ccc(C(=O)Cl)cc3)ccc21	3.3	0.52	–	–	–
O=C(O)c1ccc(-c2cc(=O)c3ccccc3o2)cc1	–	–	–	–	inactive
CCCCOC(=O)c1ccc(/C=C/C(=O)c2ccc3c(c2)C(C)(C)CCC3(C)C)cc1	27	0.063	–	–	–
O=C(O)c1ccc(/C=C/C(=O)c2ccccc2)cc1	–	–	inactive	–	–
